Key:
Prothrombin = Prothrombin (Homo sapiens, UniProt P00734); experiment: Inhibitory concentration against human Coagulation factor II (thrombin)
Coagulation factor X = Coagulation factor X (Homo sapiens, UniProt P00742); experiment: Inhibitory concentration against human Coagulation factor X
[1] = Number of mice died after 1 day upon i.v. administration at 10 mg/kg into tail vein out of 3 animals tested; assay type: ADME, organism-based; design: dose 10 mg/kg, route intravenous; details: mouse, in vivo, iv, 24 h
Method in brief: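 Male ICR mice given a single 10 mg/kg bolus into the tail vein. Result is expressed as deaths per animals tested.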

Plasminogen = Plasminogen (Homo sapiens, UniProt P00747); experiment: Inhibitory concentration against human Plasmin
Method in brief: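 Plasmin assay, human enzyme at 0.02 U/mL as added, preincubated 10 min at 37 °C with vehicle or compound at 12.5, 25 and 50 µM final. S-2403 was added at 0.125 and 0.25 mM final and incubated 10 min at 37 °C. Stopped with 60% acetic acid; A405 of p-nitroaniline.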

Trypsin = Trypsin (Homo sapiens, UniProt P07477+P07478+P35030); experiment: Inhibitory concentration against human Trypsin; assay type: protein assay
Method in brief: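 Human trypsin (5 U/mL as added) preincubated 10 min at 37 °C with vehicle or compound at 50, 100 and 200 µM final. S-2222 was added at 0.125 and 0.25 mM final and incubated 10 min at 37 °C. Stopped with 60% acetic acid; p-nitroaniline read at 405 nm.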

Coagulation factor X, sequence (P00742 41-179 limits assumed): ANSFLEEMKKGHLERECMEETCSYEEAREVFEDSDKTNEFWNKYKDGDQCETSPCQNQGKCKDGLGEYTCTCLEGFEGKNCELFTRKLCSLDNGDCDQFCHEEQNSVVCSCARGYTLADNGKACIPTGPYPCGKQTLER
Coagulation factor X, sequence (P00742 235-488 limits assumed): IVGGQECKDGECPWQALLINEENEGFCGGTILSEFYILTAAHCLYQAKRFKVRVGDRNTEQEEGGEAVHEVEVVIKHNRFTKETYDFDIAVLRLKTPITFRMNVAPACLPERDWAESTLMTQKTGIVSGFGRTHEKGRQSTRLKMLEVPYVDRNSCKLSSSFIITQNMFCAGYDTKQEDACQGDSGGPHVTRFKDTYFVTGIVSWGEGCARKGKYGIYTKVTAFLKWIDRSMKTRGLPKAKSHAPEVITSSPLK
Plasminogen, sequence (P00747 97-580 limits assumed): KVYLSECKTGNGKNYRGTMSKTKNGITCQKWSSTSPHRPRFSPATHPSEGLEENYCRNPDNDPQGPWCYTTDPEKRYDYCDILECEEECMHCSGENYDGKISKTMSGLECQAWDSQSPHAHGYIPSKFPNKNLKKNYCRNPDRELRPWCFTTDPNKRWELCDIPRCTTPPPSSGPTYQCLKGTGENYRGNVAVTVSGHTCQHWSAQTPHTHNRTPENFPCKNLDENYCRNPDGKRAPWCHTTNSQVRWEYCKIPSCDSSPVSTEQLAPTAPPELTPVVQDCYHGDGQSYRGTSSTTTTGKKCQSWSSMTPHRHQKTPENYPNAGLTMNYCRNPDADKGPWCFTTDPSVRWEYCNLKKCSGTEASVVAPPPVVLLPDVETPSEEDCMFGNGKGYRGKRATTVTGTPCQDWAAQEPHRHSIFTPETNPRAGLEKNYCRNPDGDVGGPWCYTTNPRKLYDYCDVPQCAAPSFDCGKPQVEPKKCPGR
Plasminogen, sequence (P00747 581-810 limits assumed): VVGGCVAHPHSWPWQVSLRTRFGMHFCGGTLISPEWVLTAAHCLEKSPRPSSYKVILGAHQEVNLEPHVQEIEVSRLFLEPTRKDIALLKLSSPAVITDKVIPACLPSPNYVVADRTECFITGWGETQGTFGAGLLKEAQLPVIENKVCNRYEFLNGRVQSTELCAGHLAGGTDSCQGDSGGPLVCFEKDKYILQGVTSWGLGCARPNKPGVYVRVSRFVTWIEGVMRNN

| IC50 (Prothrombin) [µM] | Ki (Plasminogen) [µM] | Ki (Trypsin) [µM] | SMILES | IC50 (Coagulation factor X) [µM] | Mortality [1] |
| --- | --- | --- | --- | --- | --- |
| > 10 |  |  | N=C(N)N1CCCc2ccc(OCC3(C(=O)O)CCN(c4ccncc4)CC3)cc2C1 | > 10 |  |
| > 10 |  |  | N=C(N)N1CCc2ccc(OCC3CCN(Cc4ccccc4N)CC3)cc2C1 | 3.25 |  |
| > 10 |  |  | N=C(N)N1CCc2ccc(S(=O)(=O)NC3(C(=O)O)CCN(c4ccncc4)CC3)cc2C1 |  |  |
| > 10 |  |  | N=C(N)c1ccc2ccc(OCC3(C(=O)O)CCN(c4ccncc4)CC3)cc2c1 | 0.51 |  |
| > 10 |  |  | N=C(N)N1CCc2ccc(OCC3CCN(Cc4ccccn4)CC3)cc2C1 | 1.35 |  |
| > 10 |  |  | N=C(N)N1CCc2ccc(S(=O)(=O)CC3(C(=O)O)CCN(c4ccncc4)CC3)cc2C1 | 5.44 |  |
| > 10 |  |  | N=C(N)N1CCc2ccc(OCC3CCN(Cc4cccc(N)c4)CC3)cc2C1 | 4.06 |  |
|  | 23 | 0.62 | CC(=N)N1CC[C@H](Oc2ccc([C@H](Cc3ccc4ccc(C(=N)N)cc4c3)C(=O)O)cc2)C1.Cl [DX-9065A HYDROCHLORIDE HYDRATE] |  |  |

Second part, the molecule before the results:

| SMILES | IC50 (Prothrombin) [µM] | Ki (Plasminogen) [µM] | Ki (Trypsin) [µM] | IC50 (Coagulation factor X) [µM] | Mortality [1] |
| --- | --- | --- | --- | --- | --- |
| Cl.Cl.N=C(N)N1CCc2ccc(OCC3CCN(c4ccncc4)CC3)cc2C1 |  |  |  | 0.056 | 3 |
| Cl.Cl.N=C(N)N1CCc2ccc(OCC3CCN(c4ccncc4CCC(=O)O)CC3)cc2C1 |  |  |  | 0.16 | 0 |
| Cc1cc(N2CCC(COc3ccc4c(c3)CN(C(=N)N)CC4)(C(=O)O)CC2)ccn1.Cl.Cl |  |  |  | 0.23 | 0 |
| Cl.Cl.N=C(N)N1CCc2ccc(OCC3CCN(c4ccnc5ccccc45)CC3)cc2C1 |  |  |  | 0.42 | 3 |
| CCOC(=O)C1(COc2ccc3c(c2)CN(C(=N)N)CC3)CCN(c2ccncc2)CC1.Cl.Cl |  |  |  | 0.074 | 3 |
| N=C(N)N1CCc2ccc(SCC3(C(=O)O)CCN(c4ccncc4)CC3)cc2C1 |  |  |  | 0.39 |  |
| CC(=O)N1CCC(COc2ccc3c(c2)CN(C(=N)N)CC3)CC1 | > 10 |  |  |  |  |
| Cl.Cl.N=C(N)N1CCc2ccc(OCC3(C(=O)O)CCN(c4ccncn4)CC3)cc2C1 |  |  |  | 0.12 | 0 |
| CCOC(=O)C1(COc2ccc3c(c2)CN(C(=N)N)CC3)CCN(c2cc[n+](C)cc2)CC1 |  |  |  | 1.13 |  |
| N=C(N)N1CCc2ccc(OCCC3(C(=O)O)CCN(c4ccncc4)CC3)cc2C1 |  |  |  | 0.23 |  |
| Cl.Cl.Cl.N=C(N)N1CCc2ccc(OCC3CCN(Cc4ccncc4)CC3)cc2C1 |  |  |  |  | 3 |
| CC(=N)N1CCC(COc2ccc3c(c2)CN(C(=N)N)CC3)CC1.Cl.Cl |  |  |  | 0.51 | 3 |
| Cl.Cl.N=C(N)N1CCc2ccc(OCC3CCN(c4ccncc4C(=O)O)CC3)cc2C1 | > 10 |  |  | 1.98 | 0 |
| N=C(N)N1CCc2ccc(OCC3CCNCC3)cc2C1 | > 10 |  |  | 3.34 |  |
| Cl.Cl.N=C(N)N1CCc2ccc(OCC3(C(=O)O)CCN(c4ccncc4)CC3)cc2C1 |  |  |  |  | 0 |
| COC(=O)c1cnccc1N1CCC(COc2ccc3c(c2)CN(C(=N)N)CC3)CC1.Cl.Cl |  |  |  | 0.27 | 3 |
| CCOC(=O)CCc1cnccc1N1CCC(COc2ccc3c(c2)CN(C(=N)N)CC3)CC1.Cl.Cl | > 10 |  |  | 0.19 | 3 |

— ChEMBL document CHEMBL1139513, “Synthesis and structure-activity relationships of novel selective factor Xa inhibitors with a tetrahydroisoquinoline ring” (J Med Chem, 2005)
